For series [1], the system named is Human immunodeficiency virus 1. The series can be described thus: Antiviral activity against HIV1 infected in human MT4 cells expressing GFP incubated for 48 to 72 hrs in absence of 50% normal human serum by multiple round viral replication kinetics assay. In kind it is functional.
A short description of series [2]: (§1) AUC (0 to infinity) in beagle dog at 2 mg/kg, po by LC-MS/MS method. Type of series: ADME, organism-based, Canis lupus familiaris. Details: dose 2 mg/kg, route oral, time infinity; call rule not given here. The note with it: beagle, in vivo.
Series [3] in a line: Solubility in FaSSiF at pH 6.5 at room temperature incubated for 4 hrs. Type of series: physicochemical.
Series [4] is described as follows: Stability in SGF at pH 1.8 at 37 °C incubated for 4 hrs.
The nature of series [5]: Stability in FaSSiF at pH 6.5 at 37 °C incubated for 4 hrs.
For series [6], the system named is Human immunodeficiency virus 1. The series can be described thus: Antiviral activity against HIV1 infected in human MT4 cells expressing GFP incubated for 48 to 72 hrs in presence of 50% normal human serum by multiple round viral replication kinetics assay. Type of series: functional.
For series [7], the system named is Human immunodeficiency virus 1. The series can be described thus: Resistance index, ratio of IC50 for antiviral activity against HIV1 expressing integrase E92Q mutant to IC50 for antiviral activity against HIV1 expressing wild type integrase. Type of series: functional. The procedure, abridged:
(§2)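 Fold shift computed as the inflection point (IP) against mutant HIV-1 divided by the IP against wild-type virus. Both IPs come from a kinetic HIV replication (viral kinetics) potency assay run in 50% normal human serum (NHS).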

Series [8] deals with Human immunodeficiency virus 1. In words: Resistance index, ratio of IC50 for antiviral activity against HIV1 expressing integrase Y143R mutant to IC50 for antiviral activity against HIV1 expressing wild type integrase. In kind it is functional. In a few lines:
as §2

Series [9] relates to Human immunodeficiency virus 1. In words: Resistance index, ratio of IC50 for antiviral activity against HIV1 expressing integrase Q148R mutant to IC50 for antiviral activity against HIV1 expressing wild type integrase. Type of series: functional. The procedure, abridged:
as §2

Series [10] is described as follows: Plasma clearance in Wistar-Hanover rat at 0.2 mg/kg, iv by LC-MS/MS method. Type of series: ADME, organism-based.
The nature of series [11]: Volume of distribution at steady state in Wistar-Hanover rat at 0.2 mg/kg, iv by LC-MS/MS method. Type of series: ADME, organism-based. The note with it: in vivo, read-out: Vdss.
The nature of series [12]: AUC (0 to infinity) in Wistar-Hanover rat at 2 mg/kg, po by LC-MS/MS method. The arrangement: dose 2 mg/kg, route oral, time infinity. In kind it is ADME, organism-based. Particulars: in vivo.
Series [13] in a line: Oral bioavailability in Wistar-Hanover rat at 2 mg/kg by LC-MS/MS method. In kind it is ADME, organism-based. Particulars: in vivo.
Series [14] can be described thus: Volume of distribution at steady state in beagle dog at 0.5 mg/kg, iv by LC-MS/MS method. Type of series: ADME, organism-based, Canis lupus familiaris. Particulars: in vivo, read-out: Vdss.
In series [15] the test system is Canis familiaris. Described as §1. Particulars: in vivo. Type of series: ADME, organism-based, Canis lupus familiaris. The arrangement: dose 2 mg/kg, route oral, time infinity.
In series [16] the test system is Canis familiaris. In words: Oral bioavailability in beagle dog at 2 mg/kg by LC-MS/MS method. In kind it is ADME, organism-based, Canis lupus familiaris. Particulars: in vivo.
Series [17] is described as follows: Half life in beagle dog at 0.5 mg/kg, iv by LC-MS/MS method. Particulars: in vivo.
Series [18] is described as follows: Half life in Wistar-Hanover rat at 0.2 mg/kg, iv by LC-MS/MS method. The note with it: in vivo.
The nature of series [19]: Plasma clearance in beagle dog at 0.5 mg/kg, iv by LC-MS/MS method. In kind it is ADME, organism-based, Canis lupus familiaris.
Series [20] is described as follows: AUC (0 to infinity) in beagle dog at 1 mg/kg, po by LC-MS/MS method. Type of series: ADME, organism-based, Canis lupus familiaris. The arrangement: dose 1 mg/kg, route oral, time infinity. The note with it: in vivo.
A short description of series [21]: Oral bioavailability in beagle dog at 1 mg/kg by LC-MS/MS method. Type of series: ADME, organism-based, Canis lupus familiaris. Particulars: in vivo.
A short description of series [22]: Protein binding in beagle dog plasma at 2.5 uM incubated for 4 hrs by LC-MS/MS detection based equilibrium dialysis method. Type of series: ADME, cell-free, Canis lupus familiaris. Particulars: read-out: PPB (converted).
Series [23] in a line: Protein binding in human plasma at 2.5 uM incubated for 4 hrs by LC-MS/MS detection based equilibrium dialysis method. Type of series: ADME, cell-free. The note with it: read-out: PPB (converted). (In general: Equilibrium dialysis compares concentrations on both sides of a semipermeable membrane.)
A further series concerns the target Cytochrome P450 3A4 (Homo sapiens, UniProt P08684). In words: Time dependent inhibition of CYP3A4 (unknown origin). In kind it is ADME.
The nature of series [24]: Solubility in SGF at pH 1.8 at room temperature incubated for 4 hrs. In kind it is physicochemical.
The nature of series [25]: Permeability in LLC-PK1 cells at 1 uM incubated for 3 hrs by LC-MS/MS method. Type of series: ADME, cell-based, Sus scrofa. Particulars: pig, read-out: permeability.
Series [26] in a line: Permeability in MDCK2 cells at 1 uM incubated for 3 hrs by LC-MS/MS method. In kind it is ADME, cell-based, Canis lupus familiaris, MDCK-II. Particulars: dog, MDCK; read-out: permeability.
In series [27] the test system is Canis familiaris. The series can be described thus: AUC (0 to infinity) in beagle dog assessed as c(1R,2S,5R)-8'-(3-chloro-4-fluorobenzyl)-6'-hydroxy-1-(hydroxymethyl)-2'-methyl-9',10'-dihydro-1'H-spiro[bicyclo[3.1.0]hexane-2,3'-imidazo[5,1-a][2,6]naphthyridine]-1',5',7'(2'H,8'H)-trione evel at 2 mg/kg, po by LC-MS/MS method. Type of series: ADME, organism-based, Canis lupus familiaris. The arrangement: dose 2 mg/kg, route oral, time infinity. Particulars: in vivo. In a few lines:
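Oral rising-dose studies were run in beagle dogs with prodrugs, at doses normalized to account for the promoiety so that they give the actual parent dose administered. The read-out was plasma exposure (AUC) of the parent compound.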

The nature of series [28]: Half life in beagle dog at 0.5 mg/kg, iv by LC-MS/MS method. The note with it: in vivo. The source holds these as a separate data set.

In general, AUC(0-inf) refers to the area under the concentration-time curve extrapolated to infinity. The solubility is the concentration that dissolves in the medium under given conditions. Broadly, the amount remaining is the share of the starting amount still present when the sample was taken. Read a low amount remaining as a greater loss. Broadly, the clearance is the rate of elimination divided by the concentration. The low end stands for inefficient removal, the high end for efficient removal. As usually defined, the bioavailability is dose-corrected exposure relative to a reference, in per cent. In general, AUC refers to the area under the concentration-time curve, a measure of exposure. As a reminder, the half-life is how long it takes for the measured level to halve. Higher therefore signals slow loss.

Each structure is given as a SMILES string. Values after ≈ are worked out from the molar mass of the structure shown. Where only a bound is given, the exact number is not on record here.

Chain of Cytochrome P450 3A4 (P08684 whole entry): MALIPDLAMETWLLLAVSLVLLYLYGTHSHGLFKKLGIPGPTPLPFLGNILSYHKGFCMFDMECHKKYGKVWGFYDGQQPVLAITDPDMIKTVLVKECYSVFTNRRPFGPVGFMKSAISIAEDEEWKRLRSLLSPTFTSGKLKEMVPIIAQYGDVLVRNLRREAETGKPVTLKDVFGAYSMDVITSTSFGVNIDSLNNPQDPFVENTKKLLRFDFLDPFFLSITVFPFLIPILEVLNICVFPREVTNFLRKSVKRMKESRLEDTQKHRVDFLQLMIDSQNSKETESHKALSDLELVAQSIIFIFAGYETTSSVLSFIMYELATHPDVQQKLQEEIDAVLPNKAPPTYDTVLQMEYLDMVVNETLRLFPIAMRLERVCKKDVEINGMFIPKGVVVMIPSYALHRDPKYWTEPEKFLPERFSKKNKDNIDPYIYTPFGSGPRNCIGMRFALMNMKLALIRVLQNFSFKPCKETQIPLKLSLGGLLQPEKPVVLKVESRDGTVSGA

Compound `C[C@@H](CN1C(=O)c2c3c(c(O)c(=O)n2[C@@]12CC[C@H]1C[C@H]12)C(=O)N(Cc1ccc(F)c(Cl)c1)CC3)OC(=O)[C@@H](N)CCCCN` gave an IP in series [1] of 40 nM. Further, the total exposure AUC(0-inf) in series [2] turned out to be 6.8 µM·h. The compound also showed a solubility at 4 h in series [3] greater than 2000 µg/mL. Also, the amount remaining at 4 h in series [4] and in series [5] was 90% throughout.
Take `Cc1nnc(C(=O)NC(C)(C)c2nc(C(=O)NCc3ccc(F)cc3)c(O)c(=O)n2C)o1`: the results for the IP in series [1] and in series [6] were 9 nM and 53 nM, respectively.
With `O=C1N[C@]2(CC[C@H]3C[C@H]32)n2c1c1c(c(O)c2=O)C(=O)N(Cc2ccc(F)c(Cl)c2)CC1`, the IP in series [1] is given as 2.5 nM; in series [6] it was 600 nM. Also, the “Ratio IC50” value was determined as 3 in series [7], 1 in series [8] and 5 in series [9]. The compound also came in with a clearance in [10] of 0.12 mL/min/kg. Also, the Vd in series [11] worked out at 0.12 L/kg; in series [14], 0.19 L/kg. In [12], this compound had an AUC(0-inf) of 189 µM·h. Also, the bioavailability in [13] turned out to be 29%. The compound also came in with an exposure (AUC) in the series on Canis familiaris [15] of 47 µM·h. Moreover, the F in the series on Canis familiaris [16] came out at 27%. Also, the values for the half-life in series [17] and in series [18] were 16 h and 14 h, respectively.
`CN1C(=O)c2c3c(c(O)c(=O)n2[C@]12CC[C@@H]1C[C@@]12CO)C(=O)N(Cc1ccc(F)c(Cl)c1)CC3`: the IP stood at 3 nM in series [1] and 32 nM in series [6]. Further, the “Ratio IC50” value in series [7], in [8] and in series [9] was 1 in each case. In series [19], this compound displayed a clearance of 1.9 mL/min/kg. The Vd in series [14] is 0.4 L/kg. This compound also returned an area under the curve AUC(0-inf) in series [20] of 4.9 µM·h. The bioavailability in series [21] came out at 26%. In addition, the fraction unbound at 4 h, 2.5 µM in [22] is 0.014; in [23] it was 0.02. Besides, at Cytochrome P450 3A4, the TDI entry is recorded as “Not Active”. Besides, the solubility at 4 h in series [3] came to 30 µg/mL (≈ 61.5 µM); in series [24], 17 µg/mL (≈ 34.8 µM). The Papp at 3 h, 1 µM came to 6.7 ×10⁻⁶ cm/s in [25] and 8.4 ×10⁻⁶ cm/s in [26]. The AUC in the series with Canis familiaris [27] was found to be 8 µM·h. For the same compound, the half-life in series [28] was 5 h.

The record behind these values is ChEMBL document CHEMBL3621084, “Discovery of 2-Pyridinone Aminals: A Prodrug Strategy to Advance a Second Generation of HIV-1 Integrase Strand Transfer Inhibitors” (J Med Chem, 2015).
